Laboratory results: PMC3082038 (Cancer Chemotherapy and Pharmacology, 2010)
Marks after values point to notes of the source that are not given here.

Legend:
[1] = Plasma pharmacokinetics of TSU-68 in phase I patients; format: in vivo, human; conditions: for Cmax: 500 mg/m2, C max; for Cmax / Tmax: b.i.d. after meal; for half-life: 500 mg/m2, T 1/2, b.i.d. after meal; for Tmax: 500 mg/m2, T max
VCAM-1 = assay: Angiogenesis-related factor: VCAM-1; format: in vivo, human
Summary of the method: (§1)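 Plasma and urine were collected from patients before treatment and after day 8 and day 28 of oral test compound dosing, and analysed at a central commercial laboratory. ELISA kits were used for human VEGF (plasma and urine), ELAM-1, VCAM-1 and soluble t-PA. Soluble PAI-1 was measured by latex photometric immunoassay. Values are reported as median (range) per time point.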

t-PA = assay: Angiogenesis-related factor: t-PA; format: in vivo, human
Summary of the method: as §1

PAI-1 = assay: Angiogenesis-related factor: PAI-1; format: in vivo, human
Summary of the method: as §1

[2] = tested on: liver cytochrome P450, CYP1A1/2; conditions: non-clinical studies; cited from earlier work
[3] = Urinary excretion of TSU-68; format: in vivo, human; conditions: all dose levels
Summary of the method: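 Urine was collected in 0–12 h (b.i.d.) or 0–6/0–12 h (t.i.d.) intervals after selected doses, plus pre-dose and up to 24 h after the final sampled dose. Drug was measured by validated HPLC-UV (LLOQ 0.1 μg/ml), and excretion was expressed as % of dose.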

ELAM-1 = assay: Angiogenesis-related factor: ELAM-1; format: in vivo, human
Summary of the method: as §1

solid tumors = assay: Antitumor effect; format: in vivo, human
[4] = tested on: patients with advanced solid tumors; conditions: b.i.d., between-meal conditions; cited from earlier work
plasma VEGF = assay: Angiogenesis-related factor: plasma VEGF; format: in vivo, human
Summary of the method: as §1

[5] = 100 mg/m^2 after meals, previous clinical study; cited from earlier work
urinary VEGF = assay: Angiogenesis-related factor: urinary VEGF; format: in vivo, human
Summary of the method: as §1

[6] = human, plasma, oral, 1st dose, 500 mg/m^2, n=3, mean ± SD
[7] = human, plasma, oral, 3rd dose, 500 mg/m^2, n=3, mean ± SD
[8] = human, plasma, oral, 56th dose, 500 mg/m^2, n=3, mean ± SD
[9] = PD patients (13 pts.), Wilcoxon signed rank-sum test

## Cc1[nH]c(/C=C2\C(=O)Nc3ccccc32)c(C)c1CCC(=O)O [TSU-68, (Z)-5-[(1,2-dihydro-2-oxo-3H-indol-3-ylidene)methyl]-2,4-dimethyl-1H-pyrrole-3-propanoic acid]
[1]; [6]
  Cmax: 22.5 ± 10 µg/mL
  half-life: 2.35 ± 0.599 h
  Tmax: 4 ± 1.73 h
[1]; [7]
  Cmax: 8.79 ± 2.92 µg/mL
  half-life: 3.33 ± 1.16 h
  Tmax: 4.33 ± 1.53 h
[1]; [8]
  Cmax: 7.51 ± 3.46 µg/mL
  Tmax: 3.17 ± 1.44 h
[1]; human, plasma, oral, 56th dose, 500 mg/m^2, N = 1
  half-life: 1.82 h
[1]; human, plasma, oral, 500 mg/m^2 b.i.d., AUC Day 28, Pt 11, Colon ca., b.i.d. 500 mg/m^2 (1,600 mg/day)
  AUC: 44.6 µg·h/mL
[1]; t.i.d. after meal, 84th dose, 200 mg/m^2, N = 5, mean ± SD
  T 1/2: 4.773 ± 2.221^e h
[1]; t.i.d. after meal, 84th dose, 200 mg/m^2, n=6, mean ± SD
  AUC0–t: 24.75 ± 13.69 h
VCAM-1; day 8, 23 patients
  VCAM-1, median: 562 ng/mL
  VCAM-1, range: 303–1,140 ng/ml
VCAM-1; day 28, 22 patients
  VCAM-1, median: 545.5 ng/mL
  VCAM-1, range: 355 to 988 ng/mL
t-PA; day 8, 23 patients
  t-PA, median: 7.2 ng/mL
  t-PA, range: 3.3 to 14.3 ng/mL
t-PA; day 28, 22 patients
  t-PA, median: 6.8 ng/mL
  t-PA, range: 2.9 to 13.5 ng/mL
PAI-1; [9]
  Change of PAI-1 at day 28 compared to baseline: significantly increasing
PAI-1; day 8, 23 patients
  PAI-1, median: 28 ng/mL
  PAI-1, range: 11 to 92 ng/mL
PAI-1; day 28, 22 patients
  PAI-1, median: 31 ng/mL
  PAI-1, range: 11 to 120 ng/mL
[2]
  Effect on liver cytochrome P450, CYP1A1/2 involved in its own metabolism: induction
[3]
  Urinary excretion of TSU-68: below 1 % of dose
ELAM-1; day 8, 23 patients
  ELAM-1, median: 50 ng/mL
  ELAM-1, range: 13 to 136 ng/mL
ELAM-1; day 28, 22 patients
  ELAM-1, median: 45.5 ng/mL
  ELAM-1, range: 17 to 114 ng/mL
Solid tumors; 10/23 evaluable patients
  NC patients: 43.5%
Solid tumors; 10/23 patients
  Tumor control rate: 43.5%
Solid tumors; 23 evaluable patients
  PR patient: not found
Solid tumors; Pt 1, Cervical ca., b.i.d. 200 mg/m^2 (800 mg/day)
  TTP (time to progression): 162 days
Solid tumors; Pt 2, NSCLC, b.i.d. 200 mg/m^2 (800 mg/day)
  TTP (time to progression): 64 days
Solid tumors; Pt 4, SCLC, b.i.d. 400 mg/m^2 (1,200 mg/day)
  TTP (time to progression): ≥ 29 days
Solid tumors; Pt 8, Cholecystis ca., b.i.d. 400 mg/m^2 (1,200 mg/day)
  TTP (time to progression): 61 days
Solid tumors; Pt 9, NSCLC, b.i.d. 400 mg/m^2 (1,200 mg/day)
  TTP (time to progression): ≥ 29 days
Solid tumors; Pt 14, Soft tissue sa., t.i.d. 200 mg/m^2 (600 mg/day)
  TTP (time to progression): ≥ 254 days
Solid tumors; Pt 17, NSCLC, t.i.d. 200 mg/m^2 (1,200 mg/day)
  TTP (time to progression): 65 days
Solid tumors; Pt 19, NSCLC, t.i.d. 400 mg/m^2 (2,400 mg/day)
  TTP (time to progression): ≥ 28 days
Solid tumors; Pt 20, Colon ca., t.i.d. 400 mg/m^2 (1,800 mg/day)
  TTP (time to progression): ≥ 217 days
Solid tumors; Pt 23, Colon ca., t.i.d. 400 mg/m^2 (1,800 mg/day)
  TTP (time to progression): ≥ 28 days
Solid tumors; all dose levels
  Median survival period: 218 days
  Median time to progression: 28 days
[4]
  Recommended dosage: ≤ 800 mg/m^2
Plasma VEGF; [9]
  Change of plasma VEGF at day 28 compared to baseline: significantly increasing
Plasma VEGF; day 8, 23 patients
  Plasma VEGF, median: 55 pg/mL
  Plasma VEGF, range: <31 to 278 pg/mL
Plasma VEGF; day 28, 22 patients
  Plasma VEGF, median: 63 pg/mL
  Plasma VEGF, range: <31 to 270 pg/mL
[5]
  Absolute bioavailability: 42%
Urinary VEGF; day 8, 23 patients
  Urinary VEGF, median: 144 pg/mL
  Urinary VEGF, range: <31 to 1210 pg/mL
Urinary VEGF; day 28, 22 patients
  Urinary VEGF, median: 162.5 pg/mL
  Urinary VEGF, range: 68 to 730 pg/mL
